# Results gathered from unrelated publications.
# Lines come from different studies, so protocols differ.
# Route: oral
SMILES,species,medium,dose,bioavailability [%]
Oc1c(-n2ccnn2)cnn1-c1cc(N2CCOCC2)ncn1,female dog,plasma,1.5 mg/kg,71
Cc1cc(Nc2ccc(S(F)(F)(F)(F)F)cc2)n2nc(C(C)(F)F)nc2n1,male beagle dog,plasma,,~20
C=CC(=O)Nc1cc(Nc2nccc(Nc3cc(Cl)c(F)cc3C(C)(C)O)n2)c(OC)cc1N1CC[C@@H](N(C)C)C1,beagle dog,plasma,1 mg/kg,48.8
COc1ccc2c(c1OCc1ccccc1)C[C@@H](C(=O)O)N(C(=O)C(c1ccccc1)c1ccccc1)C2,male beagle dog,plasma,3 mg/kg,39
O=C(NCCN1CCCC1)c1cc(-c2ccc(CN3CCOCC3)cc2)nc2ccc(F)cc12,male beagle dog,blood,3 mg/kg,46
C#Cc1cnc2nc(O)n(C(CC)CC)c2n1,male beagle dog,plasma,1 mg/kg,> 90
N#C[C@@]1(c2ccc3c(N)ncnn23)O[C@H](CO)[C@@H](O)[C@H]1O,dog,plasma,5 mg/kg,92
CC#Cc1cncc(-c2ccc3c(c2)[C@@]2(N=C(C)C(N)=N2)[C@]2(CC[C@H](OC)CC2)C3)c1,male beagle dog,plasma,3 µmol/kg,80
Fc1ccc(Nc2n[nH]c3cccnc23)cc1Cl,dog,plasma,,36
